Calls of active or inactive are those of the source. No cut-off for these calls is given here.
Legend:
Mus musculus [1] = experiment: Antiinflammatory activity in PGE2-induced paw edema in Balb/c mouse assessed as inhibition of paw edema at 100 mg/kg, ip administered 1 hr prior to PGE2 challenge and measured up to 5 hrs relative to control; format: functional; conditions: time 2-6 hrs
Procedure, shortened: (§1)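 BALB/c mice of either sex (30–35 g), 8 per group, dosed i.p. with 10% DMSO, reference drug or compound (100 mg/kg). After 1 h, subplantar irritant: PGE2 0.01 µg/ml, bradykinin 20 µg/ml, histamine 0.1 ml of 1 mg/ml, or leukotriene 10 µg/ml.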

Mus musculus [2] = experiment: Antiinflammatory activity in histamine-induced paw edema in Balb/c mouse assessed as inhibition of paw edema at 100 mg/kg, ip administered 1 hr prior to histamine challenge and measured after 5 hrs; format: functional, organism-based; conditions: time 6.0 hrs; procedure, shortened: as §1
Mus musculus [3] = experiment: Antiinflammatory activity in histamine-induced paw edema in Balb/c mouse assessed as inhibition of paw edema at 100 mg/kg, ip administered 1 hr prior to histamine challenge and measured after 1 hr relative to control; format: functional; conditions: time 2 hrs; procedure, shortened: as §1
Mus musculus [4] = experiment: Antiinflammatory activity in PGE2-induced paw edema in Balb/c mouse assessed as inhibition of paw edema at 100 mg/kg, ip administered 1 hr prior to PGE2 challenge and measured after 4 hrs relative to control; format: functional; conditions: time 5 hrs; procedure, shortened: as §1
Mus musculus [5] = experiment: Antiinflammatory activity in histamine-induced paw edema in Balb/c mouse assessed as inhibition of paw edema at 100 mg/kg, ip administered 1 hr prior to histamine challenge and measured after 4 hrs relative to control; format: functional; conditions: time 5 hrs; procedure, shortened: as §1
Mus musculus [6] = experiment: Antiinflammatory activity in PGE2-induced paw edema in Balb/c mouse assessed as inhibition of paw edema at 100 mg/kg, ip administered 1 hr prior to PGE2 challenge and measured after 1 hr relative to control; format: functional; conditions: time 2 hrs; procedure, shortened: as §1
Mus musculus [7] = experiment: Antiinflammatory activity in PGE2-induced paw edema in Balb/c mouse assessed as inhibition of paw edema at 100 mg/kg, ip administered 1 hr prior to PGE2 challenge and measured after 5 hrs; format: functional, organism-based; conditions: time 6.0 hrs; procedure, shortened: as §1

Compound: Cc1ccc(C(=O)CC2CC(=O)N(c3ccc(S(N)(=O)=O)cc3)C2=O)cc1 (configuration not stated)
- inhibition in vivo at 100 mg/kg (Mus musculus [1]): 61.6%
- inhibition (Mus musculus [2]): Active
- inhibition in vivo at 100 mg/kg (Mus musculus [3]): 32.4%

Compound: O=C1CCCCC1C1CC(=O)N(Cc2ccccc2)C1=O (configuration not stated)
- inhibition in vivo at 100 mg/kg (Mus musculus [4]): 64.6%
- inhibition in vivo at 100 mg/kg (Mus musculus [5]): 17.1%
- inhibition in vivo at 100 mg/kg (Mus musculus [6]): 50.5%
- inhibition (Mus musculus [7]): Active

From ChEMBL document CHEMBL4715833, “Design, synthesis, in-vitro, in-vivo and in-silico studies of pyrrolidine-2,5-dione derivatives as multitarget anti-inflammatory agents” (Eur J Med Chem, 2020)
